Only some compounds are listed: those with a hit (about 1.3% of all), similar ones and a draw of the others.
G6PDH CS: counter-screen for G6PDH assay hits: L. mesenteroides G6PDH inhibition. Purified L. mesenteroides G6PDH, diaphorase/resazurin coupled fluorescence, 45 min. inhibition, % at 5 µM. AID 1020. actives 0.12% (n = 200,000); in the data active = inhibition above about 50%
HKDC1 inhibitor: blocks human hexokinase HKDC1 activity; Q2TB90; recombinant HKDC1, G6PDH/diaphorase resazurin coupled fluorescence; inhibition, % at 20 µM; actives 0.16% (n = 340,000); AID 493160;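 active = inhibition above about 35% when tested at 20 µM, limit read from the data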;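 note: plate controls were DMSO wells with enzyme for no effect and DMSO wells lacking enzyme for full effect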
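Assay system: recombinant HKDC1 hexokinase; detection: coupled resazurin fluorescence, excitation 525 nm, emission 613 nm; benchmarks: DMSO-plus-enzyme-mix negative control, buffer-substituted positive control; compound dosing: single 20 µM dose; schedule: 90 min at room temperature in dark; also added: glucose plus 1 mM ATP as hexokinase substrates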
Diaphorase inh: inhibits diaphorase or chemically oxidizes, flagging diaphorase assay artifacts; diaphorase resazurin-to-resorufin fluorescence, NADH, 16 min; bacterial (C. kluyveri) enzyme, not human; inhibition, % at 20 µM; actives 0.69% (n = 190,000); AID 1217;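 active = primary screen inhibition at 20 µM above a set limit, cut at about 50% in these data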;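 note: plate controls were DMSO with full reaction for no effect and wells lacking NADH for full effect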
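Detection: fluorescence of resorufin formed from resazurin, Ex 544/Em 590 nm; test system: Clostridium kluyveri diaphorase enzyme; amount: 0.14 U/mL diaphorase, enzyme working solution; times: 16-min room-temperature incubation before reading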
PfGluPho inh: PfG6PD (Plasmodium falciparum) enzyme inhibition; PfGluPho enzyme, NADPH resazurin-diaphorase fluorescence; inhibition, % at 20 µM; actives 0.78% (n = 350,000);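 active = inhibition reaching at least a set limit at 20 µM in the primary screen, cut at about 59% in these data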;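 note: 0% = DMSO wells with substrate and 100% = DMSO wells lacking glucose-6-phosphate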
Diaph act CS: counter-screen for diaphorase-based assays: diaphorase activators and chemical reducers. AID 1229. activation factor at 20 µM. Diaphorase/resazurin coupled assay, resorufin fluorescence, 16 min; hits give high values; 1 = vehicle wells, 0 = NADH-free wells. actives 0.005% (n = 190,000);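 active = diaphorase activity raised at least twofold by the compound at 20 µM; inactive = activation factor below 2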
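Material: purified diaphorase enzyme from Clostridium kluyveri; Also added: 0.114 mM NADH and 0.1 mM resazurin, final amounts; Doses: single compound dose of 20 µM, 1% DMSO final; Times: 16 min enzyme reaction, ambient temperature; Detection: resorufin fluorescence, excitation 544 nm, emission 590 nm; Measure: increased resorufin signal from activators or reducing compounds.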
HKDC1 act conf2: confirmation of human HKDC1 activators. actives 14% (n = 740). recombinant HKDC1, G6PDH/diaphorase resazurin fluorescence; hits give low values. AID 504708. inhibition, % at 20 µM. shares compounds with HKDC1 inhibitor;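 active = inhibition at or below a set negative limit, negative inhibition meaning the enzyme was activated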
Starred values were filed as active, the others as inactive; . = no result given.

SMILES | G6PDH CS | HKDC1 inhibitor | Diaphorase inh | PfGluPho inh | Diaph act CS | HKDC1 act conf2
CO[C@H]1/C=C/O[C@@]2(C)Oc3c(C)c(O)c4c(O)c(c(C=NN5CCN(C)CC5)c(O)c4c3C2=O)NC(=O)/C(C)=C\C=C\[C@H](C)[C@H](O)[C@@H](C)[C@@H](O)[C@@H](C)[C@H](OC(C)=O)[C@@H]1C | . | 6 | . | 40 | . | .
Cc1nn(-c2ccccc2)c(Cl)c1CN(C(=O)CCl)c1ccc(Cl)cc1 | 3 | 38* | 18 | -5 | 0.8 | 13
O=C1N=C(N2CCOCC2)S/C1=C1\C(=O)N(Cc2ccccc2)c2ccc(Br)cc21 | 7 | . | 18 | . | 0.8 | .
COCCOc1cc(NCc2ccccc2)c2ncn(C(C)C)c2c1 | . | 9 | . | 45 | . | .
CC1=CC=CC2=NC(=O)CC(C)(C(=O)N(CC(=O)NC3CCCC3)Cc3ccc(Cl)cc3)N12 (centres undefined) | . | -3 | . | -2 | . | .
O=C(NC(=S)Nc1ccc(S(=O)(=O)Nc2nccs2)cc1)c1ccc(Br)o1 | 10 | -3 | 15 | -42 | 0.9 | .
COCC(C)NC(=O)CSc1nnc(-c2cccc(S(=O)(=O)N3CCCCC3)c2)o1 (centres undefined) | 2 | -5 | 12 | -17 | 0.9 | .
COc1cccc(-n2c(N)c(C(=O)Nc3c(C)n(C)n(-c4ccccc4)c3=O)c3nc4ccccc4nc32)c1 | . | 36* | . | 31 | . | 28
COc1cc2[nH]c(=S)nc(NCC3CCCO3)c2cc1OC (centres undefined) | 2 | 4 | 26 | 20 | 0.7 | .
COc1ccccc1C1=NNC(=Nc2cccc(S(=O)(=O)N(C)C)c2)SC1 | 1 | -202 | -3 | 41 | 1 | -177*
COc1ccc(C(=O)/C=C/c2ccsc2)cc1CSCC(=O)O | . | 36* | . | 0 | . | -10
Cc1ccc2cc(CCNC(=O)c3ccc(S(=O)(=O)N4CCCCC4)cc3)c(=O)[nH]c2c1 | 5 | 40* | 72* | 45 | 0.3 | 40
O=C1C(C2=C(O)c3ccccc3C2=O)=Nc2ccccc21 | 56* | -242 | 10 | 17 | 0.9 | -162*
COc1cc(/C=C2\SC(=O)N(c3cccc(Cl)c3)C2=O)cc([N+](=O)[O-])c1O | 2 | 51* | 64* | -17 | 0.4 | -13
CC(C)c1ccc(S(=O)(=O)/N=C2\C=C(NS(=O)(=O)c3ccccc3)C(=O)c3ccccc32)cc1 | . | 27 | . | 12 | . | .
Cc1ccnc(SCC(=O)Nc2oc(-c3ccccc3)c(-c3ccccc3)c2C#N)n1 | -27 | 1 | 13 | -14 | 0.9 | .
Cc1c(C(=O)N2CCC(N3CCSCC3)CC2)oc2c(F)cccc12 | . | -3 | . | 5 | . | .
COc1cc(/C=C2\SC(=O)N(c3ccc(Cl)cc3)C2=O)cc([N+](=O)[O-])c1O | 5 | 44* | 82* | 16 | 0.2 | -27
O=C(O)c1cccc(-n2cccc2/C=C2/NC(=O)N(c3cccc(Cl)c3)C2=O)c1 | . | 2 | . | -14 | . | .
O=C(CCl)N(c1ccc(Cl)cc1)c1c[nH]c2ccccc12 | -4 | 41* | 0 | 18 | 1 | 6
CCCCN(CCCC)C(=S)N/N=C/c1c(C)[nH]n(-c2ccccc2)c1=O | -1 | -41 | 12 | 4 | 0.9 | -65*
COc1ccc(-c2nc3c(c(=O)n(C)c(=O)n3C)n2CC2CC(c3ccccc3)=NO2)cc1OC (centres undefined) | . | -48 | . | -51 | . | -33*
O=C(NC1CCNCC1)C1CCCCC1 | . | -6 | . | -6 | . | .
CCOc1c(Br)cc(C(=O)NCCCn2ccnc2)cc1OC | . | 1 | . | 1 | . | .
Cc1ccc(/C=C/C(=O)c2ccc(C)cc2)cc1 | 0 | 5 | 14 | 23 | 0.9 | .
SMILES | G6PDH CS | HKDC1 inhibitor | Diaphorase inh | PfGluPho inh | Diaph act CS | HKDC1 act conf2
C/C(=C1/SC(N2CC(C)OC(C)C2)=NC1=O)c1ccccc1 (centres undefined) | 11 | 4 | 16 | -6 | 0.8 | .
CCCc1nnc(NC(=O)CS(=O)(=O)c2ccc(C)cc2)s1 | . | -2 | . | -4 | . | .
O=[N+]([O-])c1ccc(NN=Cc2ccc(O)cc2O)nc1 | . | 37* | . | 4 | . | 51
Cc1cccc(NC(=O)CN(C)CC(=O)NC(c2ccccc2)c2ccccc2)c1C | . | -2 | . | 13 | . | .
Nc1ccc(C(=O)OCC(=O)N2c3ccccc3Sc3ccccc32)cc1[N+](=O)[O-] | 1 | -3 | 14 | -3 | 0.9 | .
CC1CCc2c(c3ccccc3n2C(=O)CCl)C1 (centres undefined) | . | 46* | . | 12 | . | -11
COc1ccc(CN2C(=O)c3cccnc3C2Nc2cc(Cl)ccc2OC)cc1 (centres undefined) | -19 | 52* | 19 | 7 | 0.8 | .
Cc1ccccc1Cn1ccc(NC(=O)c2cnn3c2NC(c2ccccc2)CC3C(F)(F)F)n1 (centres undefined) | 0 | 11 | 22 | -18 | 0.8 | .
COC(=O)/C=C/C(=O)Nc1ccc(O)c(Cl)c1 | 7 | 3 | 6 | 7 | 0.9 | .
Cn1c(=O)n(C)c2cc3[nH]cnc3cc21 | . | 1 | . | 4 | . | .
CCOC(=O)N1C/C(=C\c2ccccc2)C(=O)/C(=C/c2ccccc2)C1 | . | 33 | . | 31 | . | 11
O=C(O)C(CO)N=Cc1c(O)c2ccccc2oc1=O (centres undefined) | 9 | -2 | -2 | 6 | 1 | .
CC1CCCN(C(=O)COC(=O)c2cc([N+](=O)[O-])ccc2N2CCOCC2)C1 (centres undefined) | . | 41* | . | 12 | . | -20
COc1ccc(OC)c(NC(=O)c2nc3ccccc3s2)c1 | 0 | -5 | 6 | -3 | 0.9 | .
O=C(NC1CCCCCC1)C1CCN(C(=O)c2cccc(Cl)c2)CC1 | . | -3 | . | 4 | . | .
CN(C)CCC(=O)N1C/C(=C/c2ccccc2)C(=O)/C(=C\c2ccccc2)C1 | . | 12 | . | 27 | . | .
O=C(c1c[nH]c(C(=O)C(Cl)(Cl)Cl)c1)c1c(F)cccc1F | . | 38* | . | -1 | . | 14
COC(=O)[C@@H](Cc1ccccc1)NC(=O)Cn1cnc2c(SC)nc(N)nc21 | . | -1 | . | 10 | . | .
CC(=NNC(=S)N1CCN(C2CCCCCC2)CC1)c1ccccn1 | . | -42 | . | 42 | . | -40*
S=C1Cc2ccccc2N1 | . | -303 | . | 67* | . | -192*
O=C(O)c1ccc(NC2=C(Cl)C(=O)c3ccccc3C2=O)cc1 | . | -131 | . | -89 | . | -94*
O=C(O)c1ccc(S(=O)(=O)/N=C2\C=C(Nc3ccccc3F)C(=O)c3ccccc32)cc1 | . | 81* | . | 93* | . | 76
Cc1ccccc1N=C1NN=C(c2ccccc2F)CS1 | -12 | -47 | 11 | 8 | 0.9 | -40*
Cc1ccc(C(=O)NNC2=Nc3cccc4cccc2c34)cc1 | -37 | -19 | -5 | 15 | 1.1 | .
COc1cc2c(cc1OC)-c1cc(NCc3ccccn3)nc(=O)n1CC2 | -3 | 59* | 9 | 17 | 0.9 | 54
CC[n+]1c(/C=C2\Sc3ccccc3N2C)ccc2cccc(C)c21 | 7 | -40 | -57 | 20 | 1.6 | -38*
CCOc1ccc(C(=O)NCC(=O)N2CCN(Cc3ccccc3)CC2)cc1 | . | 2 | . | 5 | . | .
O=C(CSc1nnc(CCCN2C(=O)c3cccc4cccc(c34)C2=O)n1-c1ccccc1)N1CCN(CCO)CC1 | -13 | 42* | 59* | 4 | 0.4 | 48

Assay outcomes from PubChem.
